Calls of active or inactive are those of the source. The calls are words filed in the database; no cut-off is given here.
Experiments:
Staphylococcus aureus = assay: Antibacterial activity against Staphylococcus aureus ATCC 6538 up to 40 ug/mL by broth microdilution method; format: functional, organism-based
In short: (§1)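 Compounds are dissolved in DMSO. The minimal inhibitory concentration is estimated by broth microdilution.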

[1] = system: Staphylococcus epidermidis; assay: Antibacterial activity against Staphylococcus epidermidis CECT 232 up to 40 ug/mL by broth microdilution method; format: functional, organism-based; in short: as §1
[2] = system: Staphylococcus saprophyticus; assay: Antibacterial activity against Staphylococcus saprophyticus CECT 235 up to 40 ug/mL by broth microdilution method; format: functional, organism-based; in short: as §1
Enterococcus faecalis = assay: Antibacterial activity against Enterococcus faecalis CECT 795 up to 40 ug/mL by broth microdilution method; format: functional, organism-based; in short: as §1
Bacillus subtilis = assay: Antibacterial activity against Bacillus subtilis CECT 39 up to 40 ug/mL by broth microdilution method; format: functional, organism-based; in short: as §1
Bacillus cereus = assay: Antibacterial activity against Bacillus cereus CECT 496 up to 40 ug/mL by broth microdilution method; format: functional, organism-based; in short: as §1
Bacillus pumilus = assay: Antibacterial activity against Bacillus pumilus CECT 29 up to 40 ug/mL by broth microdilution method; format: functional, organism-based; in short: as §1
Priestia megaterium = assay: Antibacterial activity against Bacillus megaterium CECT 44 up to 40 ug/mL by broth microdilution method; format: functional, organism-based; in short: as §1
[3] = system: Mycolicibacterium smegmatis; assay: Antibacterial activity against Mycobacterium smegmatis CECT 3032 up to 40 ug/mL by broth microdilution method; format: functional, organism-based; in short: as §1
Escherichia coli = assay: Antibacterial activity against Escherichia coli CECT 99 up to 40 ug/mL by broth microdilution method; format: functional, organism-based; in short: as §1
Proteus mirabilis = assay: Antibacterial activity against Proteus mirabilis CECT170 up to 40 ug/mL by broth microdilution method; format: functional, organism-based; in short: as §1
Salmonella = assay: Antibacterial activity against Salmonella sp. CECT 456 up to 40 ug/mL by broth microdilution method; format: functional, organism-based; in short: as §1
Pseudomonas aeruginosa = assay: Antibacterial activity against Pseudomonas aeruginosa AK 958 up to 40 ug/mL by broth microdilution method; format: functional, organism-based; in short: as §1
Candida albicans = assay: Antifungal activity against Candida albicans UBC1 up to 40 ug/mL by broth microdilution method; format: functional, organism-based
In short: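 The yeast is grown on Sabouraud agar at 37 °C. Compounds are dissolved in DMSO, and the minimal inhibitory concentration is estimated by broth microdilution.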

HeLa = assay: Cytotoxicity against human HeLa cells after 48 hrs by MTT assay; format: functional, cell-based
In short: (§2)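 Monolayers are cultured in DMEM with 5% fetal calf serum and 1% penicillin-streptomycin at 37 °C, 5% CO2 and 90% humidity. Exponentially growing cells (2 × 10^4 cells/well) are exposed to a range of compound concentrations for 48 h at 37 °C. Viability is read by colorimetric MTT reduction.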

HEp-2 = assay: Cytotoxicity against human Hep2 cells after 48 hrs by MTT assay; format: functional, cell-based; conditions: HEp-2, 48 h; in short: as §2
Vero = assay: Cytotoxicity against african green monkey Vero cells after 48 hrs by MTT assay; format: cell-based; conditions: Chlorocebus sabaeus; in short: as §2

| Structure (SMILES) | Activity (Staphylococcus aureus) | Activity [1] | Activity [2] | Activity (Enterococcus faecalis) | Activity (Bacillus subtilis) | Activity (Bacillus cereus) | Activity (Bacillus pumilus) | Activity (Priestia megaterium) | Activity [3] | Activity (Escherichia coli) | Activity (Proteus mirabilis) | Activity (Salmonella) | Activity (Pseudomonas aeruginosa) | Activity (Candida albicans) | IC50 (HeLa) [µg/mL] | IC50 (HEp-2) [µg/mL] | IC50 (Vero) [µg/mL] |
| --- | --- | --- | --- | --- | --- | --- | --- | --- | --- | --- | --- | --- | --- | --- | --- | --- | --- |
| C=C(C)[C@@H]1CC[C@]2(C)CC[C@]3(C)[C@@H](CC[C@@H]4[C@@]5(C)[C@@H](O)C[C@H](O)C(C)(C)[C@@H]5CC[C@]43C)[C@@H]12 [GLOCHIDIOL] | inactive | inactive | inactive | inactive | inactive | inactive | inactive | inactive | inactive | inactive | inactive | inactive | inactive | inactive | > 10 | > 10 | > 10 |
| C=C(C)[C@@H]1CC[C@]2(C)CC[C@]3(C)[C@@H](CC[C@@H]4[C@@]5(C)C=CC(=O)C(C)(C)[C@@H]5CC[C@]43C)[C@@H]12 [GLOCHIDONE] | inactive | inactive | inactive | inactive | inactive | inactive | inactive | inactive | inactive | inactive | inactive | inactive | inactive | inactive | > 10 | > 10 | > 10 |
| C=C(C)[C@@H]1CC[C@]2(C)CC[C@]3(C)[C@@H](CC[C@@H]4[C@@]5(C)[C@H](O)CC(=O)C(C)(C)[C@@H]5CC[C@]43C)[C@@H]12 [GLOCHIDONOL] | inactive | inactive | inactive | inactive | inactive | inactive | inactive | inactive | inactive | inactive | inactive | inactive | inactive | inactive | < 10 | < 10 | < 10 |
| C=C(C)[C@@H]1CC[C@]2(C)CC[C@]3(C)[C@H](CC[C@@H]4[C@@]5(C)CCC(=O)C(C)(C)[C@@H]5CC[C@]43C)[C@@H]12 [LUPENONE] | inactive | inactive | inactive | inactive | inactive | inactive | inactive | inactive | inactive | inactive | inactive | inactive | inactive | inactive | > 10 | > 10 | > 10 |
| C=C(C)[C@@H]1CC[C@]2(C)CC[C@]3(C)[C@H](CC[C@@H]4[C@@]5(C)CC[C@H](O)C(C)(C)[C@@H]5CC[C@]43C)[C@@H]12 [LUPEOL] | inactive | inactive | inactive | inactive | inactive | inactive | inactive | inactive | inactive | inactive | inactive | inactive | inactive | inactive | > 10 | > 10 | > 10 |
